Data published in paper PMC3422889 (The Journal of organic chemistry, 2009).
Read-outs that look alike come from different tables or passages of the source. One block for each compound: values may come before it.

Columns and labels:
[1] = Effect of H2O on the rate of disappearance of the 390-400 nm band; format: physicochemical; details: CH3CN cosolvent
[2] = cited from earlier work
[3] = wholly aqueous solution; cited from earlier work
[4] = Stern-Volmer quenching with potassium sorbate; format: physicochemical; details: H2O
Procedure, shortened: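 pHP-GABA solutions (0.001–0.01 M) were diluted with potassium sorbate (0–0.1 M) in water. They were photolyzed under the quantum-yield conditions, and GABA-release quantum efficiencies were measured. KSV was the slope of φ0/φ versus [Q]. Triplet lifetime was derived assuming kq equals the diffusion rate, 7.2 × 10^9 […].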

[5] = Nanosecond flash photolysis, decay of the 340-nm transient; format: physicochemical; details: water containing ca. 10 % ACN
[6] = Quantitative photolysis, quantum yields for disappearance; format: physicochemical; details: for φdis (1-octanol): solvent 1-octanol
Procedure, shortened: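 Test compound (1–9 mM) with caffeine or 4-acetamidophenol internal standard was dissolved in water, buffer, salt solution or solvent in quartz tubes. Samples were irradiated in a Rayonet reactor with two 3000 Å lamps, or at 350 nm for the TRIS pH 9.0/LiClO4 case. Aliquots taken every 30 s up to 5 min (<20% conversion) went to LC/UV or LC/MS/MS. Photon flux came from ferrioxalate actinometry. At least three independent runs were done.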

[7] = Picosecond pump-probe transient absorption, singlet and triplet lifetimes; format: physicochemical; details: for kpF rate constant for the photo-Favorskii process: calculated as φdis/3τ
Procedure, shortened: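 Transient absorption used the femtosecond pump–supercontinuum probe method. Pump pulses were 266 nm, 1 μJ, <100 fs. The supercontinuum probe spanned 270–690 nm, with both beams focused to 0.2 mm on sample flowing through a 0.4 mm cell. Detection was by photodiode array. Spectra were corrected for chirp and solvent contribution. kpF was taken as φdis/3τ.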

Structure (SMILES): CCOP(=O)(OCC)OCC(=O)c1ccc(O)cc1 [pHP diethyl phosphate]
3kdis ([1]; 74.53 mol % H2O): 3.30 × 10^9 S^−1
3kdis ([1]; 95.14 mol % H2O): 9.95 × 10^9 S^−1
3kdis ([1]; 100.00 mol % H2O): 1.6 × 10^10 S^−1
3kdis ([2]; 0.00 mol % H2O, CH3CN, ref B. Hellrung, J. Wirz unpublished): 2.62 × 10^5 S^−1
3kdis ([2]; 5.04 mol % H2O, CH3CN cosolvent, ref B. Hellrung, J. Wirz unpublished): 2.72 × 10^6 S^−1
3kdis ([2]; 7.51 mol % H2O, CH3CN cosolvent, ref B. Hellrung, J. Wirz unpublished): 6.56 × 10^6 S^−1
3kdis ([2]; 10.00 mol % H2O, CH3CN cosolvent, ref B. Hellrung, J. Wirz unpublished): 1.15 × 10^7 S^−1
3kdis ([2]; 15.03 mol % H2O, CH3CN cosolvent, ref B. Hellrung, J. Wirz unpublished): 3.84 × 10^7 S^−1
3kdis ([2]; 24.54 mol % H2O, CH3CN cosolvent, ref Phillips 14): 1.11 × 10^8 S^−1
3kdis ([2]; 34.05 mol % H2O, CH3CN cosolvent, ref Phillips 14): 4.17 × 10^8 S^−1
3kdis ([2]; 49.38 mol % H2O, CH3CN cosolvent, ref Phillips 14): 7.81 × 10^8 S^−1
3kdis ([2]; 55.64 mol % H2O, CH3CN cosolvent, ref Phillips 14): 1.25 × 10^9 S^−1
3kdis ([2]; 66.11 mol % H2O, CH3CN cosolvent, ref Phillips 14): 1.89 × 10^9 S^−1
3kdis ([2]; 89.77 mol % H2O, CH3CN cosolvent, ref Phillips 14): 3.45 × 10^9 S^−1
3τ triplet lifetime [3]: 60 ps

KSV Stern-Volmer constant [4]: 20 M⁻¹
quantum yield in 10% H2O:CH3CN ([6]; 10% (v:v) H2O:CH3CN): 0.12
quantum yield in dry CH3CN ([6]; dry CH3CN): 0.03
φdis (1-octanol) [6]: 0.14
release of the amino acid upon irradiation ([6]; λ > 300 nm, aqueous media, ambient conditions): quantitatively released
3τ triplet lifetime ([7]; 10% CH3CN/H2O, pump-probe): 0.71 ns
3τ triplet lifetime ([7]; H2O): 0.46 ns
Structure (SMILES): NCCCC(=O)OCC(=O)c1ccc(O)c(OC(F)(F)F)c1 [compound 2, CF3O-pHP GABA]
kdec decay rate constant of the 340-nm transient [5]: ~6.5e+06 s⁻¹
kpF rate constant for the photo-Favorskii process ([7]; H2O): 1.98 10^8 s^−1

φdis (1-octanol) [6]: 0.12
1τ singlet lifetime ([7]; H2O): 2.3 ps
3τ triplet lifetime ([7]; H2O): 0.34 ns
Structure (SMILES): NCCCC(=O)OCC(=O)c1ccc(O)cc1 [compound 1, pHP GABA]
kpF rate constant for the photo-Favorskii process ([7]; H2O): 6.00 10^8 s^−1
